The text below walks through data of ChEMBL document CHEMBL5107952, “Synthesis of low-molecular weight fucoidan derivatives and their binding abilities to SARS-CoV-2 spike proteins” (RSC Med Chem, 2021).

Activity calls are given as the source filed them. No cut-off for these calls is given here. A value given as a limit tells only on which side of the number the result lay.

Experiment [1] has as its target Spike glycoprotein (Severe acute respiratory syndrome coronavirus 2) (UniProt P0DTC2). As to the kind of experiment: Competitive inhibition of biotinylated heparin binding to His-tagged wild type SARS-COV-2 spike protein at 50 uM incubated for 300 sec by biolayer interferometry streptavidin sensor based assay. For orientation: Biolayer interferometry detects binding as a change in optical thickness at a sensor tip.

Experiment [2] deals with T1, Spike glycoprotein (Severe acute respiratory syndrome coronavirus 2, UniProt P0DTC2). The experiment is described as follows: Competitive inhibition of biotinylated heparin binding to His-tagged wild type SARS-COV-2 spike protein incubated for 300 sec by biolayer interferometry streptavidin sensor based assay. An outline of the steps: (§1)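 Streptavidin BLI sensor tips loaded with biotinylated heparin and exposed to wild-type S protein (1 μM) mixed with test compound (0–500 μM) in TBS (20 mM Tris, pH 7.4, 0.02% BSA). Bound (%) was taken from the BLI response. IC50 came from nonlinear regression, and Ki was derived from IC50 by the Cheng–Prusoff equation.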

For experiment [3], the target named is T1, Spike glycoprotein. As to the kind of experiment: Competitive inhibition of biotinylated heparin binding to His-tagged wild type SARS-COV-2 spike protein assessed inhibition constant incubated for 300 sec by biolayer interferometry streptavidin sensor based assay. An outline of the steps:
as §1

`CCCCCCCCO[C@H]1O[C@@H](C)[C@@H](O[C@@H]2O[C@@H](C)[C@@H](OS(=O)(=O)O)[C@@H](O[C@@H]3O[C@@H](C)[C@@H](O[C@@H]4O[C@@H](C)[C@@H](OS(=O)(=O)O)[C@@H](OS(=O)(=O)O)[C@@H]4OS(=O)(=O)O)[C@@H](OS(=O)(=O)O)[C@@H]3OS(=O)(=O)O)[C@@H]2OS(=O)(=O)O)[C@@H](OS(=O)(=O)O)[C@@H]1OS(=O)(=O)O`: the inhibition (commonly the share of the control response that was lost under treatment) in experiment [1] is “Active”. Molecule `CCCCCCCCO[C@H]1O[C@@H](C)[C@@H](OS(=O)(=O)O)[C@@H](O[C@@H]2O[C@@H](C)[C@@H](OS(=O)(=O)O)[C@@H](O[C@@H]3O[C@@H](C)[C@@H](OS(=O)(=O)O)[C@@H](O[C@@H]4O[C@@H](C)[C@@H](OS(=O)(=O)O)[C@@H](OS(=O)(=O)O)[C@@H]4OS(=O)(=O)O)[C@@H]3OS(=O)(=O)O)[C@@H]2OS(=O)(=O)O)[C@@H]1OS(=O)(=O)O` gave an inhibition in experiment [1] of less than 10%. On to `CCCCCCCCO[C@H]1O[C@@H](C)[C@@H](O[C@@H]2O[C@@H](C)[C@@H](O[C@@H]3O[C@@H](C)[C@@H](O[C@@H]4O[C@@H](C)[C@@H](OS(=O)(=O)O)[C@@H](OS(=O)(=O)O)[C@@H]4OS(=O)(=O)O)[C@@H](OS(=O)(=O)O)[C@@H]3OS(=O)(=O)O)[C@@H](OS(=O)(=O)O)[C@@H]2OS(=O)(=O)O)[C@@H](OS(=O)(=O)O)[C@@H]1OS(=O)(=O)O`, for which, in experiment [1], the inhibition entry is “Active”. Also, the IC50 (usually the point on the concentration scale where inhibition reaches its midpoint) on Spike glycoprotein [2] was determined as 86.9 µM. The Ki (as a rule, a dissociation constant, usually derived from enzyme kinetics or from competition with a known ligand) at Spike glycoprotein [3] was 3.02 µM.
